Data published in article PMC2018624 (Nucleic Acids Research, 2007).
Square brackets hold non-standard residues; d marks the D form. Ends that are not written are not given here. Peptide text beside a SMILES is read from it. * marks the point of attachment. Biotin = O=C1N[C@H]2[C@H](CS[C@H]2CCCCC(=O)*)N1; pS = N[C@@H](COP(=O)(O)O)C(=O)O

What was measured:
FLAG-hPTIP = assay: Co-immunoprecipitation of mutant HA-53BP1 with FLAG-hPTIP after IR; format: cell-based, human; settings: HEK293, IR 0 or 20 Gy, anti-FLAG immunoprecipitates
How it was run: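 HEK293 cells in DMEM with 10% FBS and penicillin/streptomycin at 37°C, 5% CO2. Cells co-transfected by calcium phosphate with FLAG-hPTIP and full-length HA-53BP1 carrying Ser/Thr→Ala mutations at ATM S/T-Q motifs. Cells irradiated at 0 or 20 Gy and lysed. Anti-FLAG immunoprecipitates run on SDS–PAGE and western blotted to detect co-precipitated 53BP1.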

HEK293 cells = assay: 53BP1 retention at sites of DNA damage; format: cell-based; settings: HEK293, 10 Gy IR, 45 min recovery
[1] = test system: 53BP1 Ser25 phosphorylation in HEK293 cells; assay: IR-induced phosphorylation of 53BP1 Ser25 in HEK293 cells; format: cell-based; settings: 10 μM inhibitor pre-incubated 1 h, IR 10 Gy, western blot
[2] = target: hPTIP BRCT domain pair C2 (Homo sapiens, UniProt Q6ZW49); assay: BiaCore binding to hPTIP BRCT pair C2 alone
[3] = target: hPTIP-BRCT pair C1 + C2 W676A (Homo sapiens, UniProt Q6ZW49, W676A); assay: BiaCore binding to hPTIP BRCT pair C1 + C2 W676A
Sequence of hPTIP-BRCT pair C1 + C2 W676A (Q6ZW49 590-1069 W676A): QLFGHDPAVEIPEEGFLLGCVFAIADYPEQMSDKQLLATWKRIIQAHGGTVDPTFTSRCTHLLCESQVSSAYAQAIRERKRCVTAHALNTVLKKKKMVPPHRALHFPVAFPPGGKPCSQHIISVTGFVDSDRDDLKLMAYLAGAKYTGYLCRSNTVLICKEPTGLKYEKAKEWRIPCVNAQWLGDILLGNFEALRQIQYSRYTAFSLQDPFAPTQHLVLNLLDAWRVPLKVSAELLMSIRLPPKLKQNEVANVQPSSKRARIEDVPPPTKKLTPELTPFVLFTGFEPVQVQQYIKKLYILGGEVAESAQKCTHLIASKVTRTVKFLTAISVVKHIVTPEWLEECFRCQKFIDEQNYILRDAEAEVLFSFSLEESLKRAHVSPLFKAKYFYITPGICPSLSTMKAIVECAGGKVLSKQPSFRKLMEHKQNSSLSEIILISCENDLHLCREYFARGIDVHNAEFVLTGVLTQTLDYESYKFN

[4] = target: hPTIP-BRCT pair C1 + C2 W929A (Homo sapiens, UniProt Q6ZW49, W929A); assay: BiaCore binding to hPTIP BRCT pair C1 + C2 W929A
Sequence of hPTIP-BRCT pair C1 + C2 W929A (Q6ZW49 590-1069 W929A): as the sequence (Q6ZW49 590-1069 W676A) above, with A87W, W340A counted along it

[5] = target: 53BP1 peptide Non(P), biotin-… (human); assay: SPR
[6] = target: 53BP1 peptide Ser25(P), biotin-…p… (human); assay: SPR
Sequence of 53BP1 peptide Ser25(P), biotin-…p… (human) (Q12888 16-35): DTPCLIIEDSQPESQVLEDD

[7] = target: S-Q-V-F (P) peptide, biotin-GAAYDI-pSQ-VFPFAKKK
[8] = test system: BRCA1 Ser1524 phosphorylation in HEK293 cells; assay: IR-induced phosphorylation of BRCA1 at Ser1524; format: cell-based; settings: HEK293, IR 3 Gy, siRNA depletion or rescue, western blot
full-length HA-53BP1 = assay: Co-immunoprecipitation of mutant FLAG-hPTIP with HA-53BP1 after IR; format: cell-based, human; settings: HEK293, IR 0 or 20 Gy, anti-FLAG immunoprecipitates
U2OS cells = assay: hPTIP nuclear focus formation after IR in U2OS cells; format: cell-based; settings: 15 Gy IR, 45 min recovery
How it was run: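 U2OS cells on glass coverslips transiently transfected with wild-type or point-mutant FLAG-hPTIP. Irradiated 0 or 15 Gy, recovered 45 min at 37°C, then fixed, permeabilised and blocked. Anti-FLAG or anti-53BP1 (1 µg/ml) 60 min at room temperature, then Alexa488/594 secondaries (2 µg/ml) 60 min. Fluorescence microscopy; anti-FLAG foci counted in ~200 transfected cells; mean ± SD.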

53BP1 [9] = assay: GST-hPTIP BRCT retrieval of 53BP1 from extracts of irradiated HEK 293 cells; format: binding, human; settings: GST fusion on glutathione-sepharose, HEK 293 extract, 10 Gy IR, western blot
[10] = test system: Chk2 Thr68 phosphorylation in HEK293 cells; assay: IR-induced phosphorylation of Chk2 at Thr68; format: cell-based; settings: HEK293, IR 3 Gy, siRNA depletion or rescue, western blot
53BP1 [11] = settings: previous report; ref [4]; cited from earlier work
[12] = target: GST-hPTIP (590–1069) W676A (human, UniProt Q6ZW49 590-1069, W676A); assay: SPR
Sequence of GST-hPTIP (590–1069) W676A (Q6ZW49 590-1069 W676A): as the sequence (Q6ZW49 590-1069 W676A) above

[13] = target: GST-hPTIP (590–1069) W929A (human, UniProt Q6ZW49 590-1069, W929A); assay: SPR

53BP1 Ser25Ala mutant
IR-induced interaction of 53BP1 with hPTIP (FLAG-hPTIP): abolished
retention at sites of DNA damage (HEK293 cells): indistinguishable from the wild-type protein

O=c1cc(-c2cccc3c2Sc2ccccc2S3)oc(N2CCOCC2)c1 [KU55933]
IR-induced phosphorylation of 53BP1 Ser25 [1]: not in cells pre-incubated with the ATM-specific inhibitor KU55933

O=c1cc(N2CCOCC2)oc2c(-c3cccc4c3sc3ccccc34)cccc12 [NU7441]
IR-induced phosphorylation of 53BP1 Ser25 [1]: did not affect IR-induced phosphorylation of 53BP1 Ser25

CC[C@H](C)[C@H](NC(=O)[C@H](CC(=O)O)NC(=O)[C@H](Cc1ccc(O)cc1)NC(=O)[C@H](C)NC(=O)[C@H](C)NC(=O)CNC(=O)CCCC[C@@H]1SC[C@@H]2NC(=O)N[C@@H]21)C(=O)N[C@@H](COP(=O)(O)O)C(=O)N[C@@H](CCC(N)=O)C(=O)N[C@H](C(=O)N[C@@H](Cc1ccccc1)C(=O)N1CCC[C@H]1C(=O)N[C@@H](Cc1ccccc1)C(=O)N[C@@H](C)C(=O)N[C@@H](CCCCN)C(=O)N[C@@H](CCCCN)C(=O)N[C@@H](CCCCN)C(=O)O)C(C)C [S-Q-V-F peptide] (Biotin-GAAYDI[pS]QVFPFAKKK-OH)
Kd [2]: ~0.273 µM

CC[C@H](C)[C@H](NC(=O)[C@H](CC(C)C)NC(=O)[C@H](CS)NC(=O)[C@@H]1CCCN1C(=O)[C@@H](NC(=O)[C@H](CC(=O)O)NC(=O)CCCC[C@@H]1SC[C@@H]2NC(=O)N[C@@H]21)[C@@H](C)O)C(=O)N[C@H](C(=O)N[C@@H](CCC(=O)O)C(=O)N[C@@H](CC(=O)O)C(=O)N[C@@H](COP(=O)(O)O)C(=O)N[C@@H](CCC(N)=O)C(=O)N1CCC[C@H]1C(=O)N[C@@H](CCC(=O)O)C(=O)N[C@@H](CO)C(=O)N[C@@H](CCC(N)=O)C(=O)N[C@H](C(=O)N[C@@H](CC(C)C)C(=O)N[C@@H](CCC(=O)O)C(=O)N[C@@H](CC(=O)O)C(=O)N[C@@H](CC(=O)O)C(=O)O)C(C)C)[C@@H](C)CC [Ser25(P)] (Biotin-DTPCLIIED[pS]QPESQVLEDD-OH)
Kd [3]: > 1000 µM
Kd [4]: > 1000 µM

GST-hPTIP (590–1069) (BRCT pairs C1 + C2) (from UniProt Q6ZW49 590-1069) (domain or fragment)
Kd [5]: > 1000 µM
Kd [6]: 0.526 µM

GST-hPTIP (862–1069) (BRCT pair C2) (from UniProt Q6ZW49 862-1069) (domain or fragment)
Kd [7]: 0.273 µM

R910Q
phosphorylation of BRCA1 at Ser1524 [8]: could not
binding of hPTIP to 53BP1 in IR-treated cells (full-length HA-53BP1): abolished
nuclear focus formation after IR (U2OS cells): little effect on the ability of hPTIP to form foci after IR

W676A
binding of hPTIP to 53BP1 in IR-treated cells (full-length HA-53BP1): abolished
retrieval of 53BP1 from cell extracts (53BP1 [9]): prevented
nuclear focus formation after IR (U2OS cells): prevented focus formation
number of nuclear foci per cell, after IR (U2OS cells; ∼200 transfected cells, almost all cells): < 10 foci

W929A
binding of hPTIP to 53BP1 in IR-treated cells (full-length HA-53BP1): abolished
nuclear focus formation after IR (U2OS cells): prevented focus formation

mutation of Ser29: 53BP1 with Ser29 singly mutated
IR-induced interaction of 53BP1 with hPTIP (FLAG-hPTIP): no effect

wild-type 53BP1: HA-53BP1 carrying a silent mutation, refractory to silencing by siRNA
phosphorylation of Chk2 at Thr68 [10]: could rescue

B1: hPTIP BRCT pair C2: bacterially expressed GST-hPTIP (862–1069) (protein, UniProt Q6ZW49 862-1069, looked up, fragment)
chain: TPELTPFVLFTGFEPVQVQQYIKKLYILGGEVAESAQKCTHLIASKVTRTVKFLTAISVVKHIVTPEWLEECFRCQKFIDEQNYILRDAEAEVLFSFSLEESLKRAHVSPLFKAKYFYITPGICPSLSTMKAIVECAGGKVLSKQPSFRKLMEHKQNSSLSEIILISCENDLHLCREYFARGIDVHNAEFVLTGVLTQTLDYESYKFN
modifications: GST tag
retrieval of phosphorylated 53BP1 from extracts of irradiated cells (53BP1 [11]): could retrieve phosphorylated 53BP1 from extracts of irradiated cells

Biotin-DTPCLIIED[pS]QPESQVLEDD [53BP1 peptide Ser25(P), biotin-DTPCLIIEDpSQPESQVLEDD]
Kd [12]: > 1000 µM
Kd [13]: > 1000 µM
